From ChEMBL document CHEMBL4699389, “Design and synthesis of a bivalent probe targeting the putative mu opioid receptor and chemokine receptor CXCR4 heterodimer” (RSC Med Chem, 2020) come the findings set out here.

SMILES strings stand for the structures. Activity calls are given as the source filed them. The calls are words filed in the database; no cut-off is given here.

Assay [1] concerns the target T1, C-X-C chemokine receptor type 4 (Homo sapiens, UniProt P61073). In words: Binding affinity to CXCR4 (unknown origin) expressed in CHO cells incubated for 40 mins by immunofluorescence assay. The class given is cell-based. In short, it runs like this:
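Trypsinized CHO-CXCR4 cells (5×10⁵ per well) in FACS buffer (0.5% BSA, 0.05% azide in PBS). Incubated 40 min on ice with mouse anti-human CD184 (1:2000) plus graded compound concentrations, then with anti-mouse IgG-FITC (1:1000) for 30 min on ice. IC50 from at least three independent experiments.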

Assay [2] has as its target T1, C-X-C chemokine receptor type 4. In words: Agonist activity at […] (unknown origin) expressed in HOS cells assessed as increase in calcium influx incubated for 15 mins by Fluo-4AM dye based fluorescence assay. The class given is functional, cell-based. In short, it runs like this: (§1)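 Cells transiently transfected with Gqi5 (Lipofectamine 2000), plated at […] per well and grown to confluence. At 48 h post-transfection, loaded with fluo-4 AM plus probenecid in HBSS-HEPES-Ca-Mg buffer for 45 min. Ligands tested alone at 0.3 nM to 3 μM. Ca²⁺ followed as RFU for 90 s on FlexStation3. Triplicate doses, at least 4 repeats.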

Assay [3] has as its target T2, Mu-type opioid receptor (Mus musculus, UniProt P42866). In words: Antagonist activity at mouse MOR expressed in CHO cells assessed as decrease in DAMGO-induced calcium influx incubated for 15 mins followed by DAMGO stimulation and measured after 90 sec by Fluo-4AM dye based fluorescence assay. The class given is functional, cell-based. Summed up: (§2)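 Gqi5-transfected cells, 48 h post-transfection, loaded with fluo-4 AM/probenecid for 45 min. Pre-incubated 15 min with compound at varying concentrations, then agonist added: SDF-1 for CXCR4-HOS, DAMGO for MOR-CHO. RFU read for 90 s on FlexStation3. IC50 from peak values by non-linear regression. Triplicate doses, at least 4 repeats.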

The target of assay [4] is T2, Mu-type opioid receptor. Description: Displacement of [3H]-NLX from mouse MOR expressed in CHO cells incubated for 1.5 hrs by radioligand binding assay. It is filed as cell-based. A general note: In a radioligand displacement assay an active substance lowers the binding of a labelled ligand.
Assay [5] addresses T1, C-X-C chemokine receptor type 4. In words: Antagonist activity at CXCR4 (unknown origin) expressed in HOS cells assessed as decrease in SDF1-induced calcium influx incubated for 15 mins followed by SDF1 stimulation and measured after 90 sec by Fluo-4AM dye based fluorescence assay. The class given is functional, cell-based. In short, it runs like this: as §2
In assay [6] the target is Mu-type opioid receptor (Mus musculus) (UniProt P42866). Description: Agonist activity at mouse MOR expressed in CHO cells assessed as increase in calcium influx incubated for 15 mins by Fluo-4AM dye based fluorescence assay. The class given is functional, cell-based. In short, it runs like this: as §1
Mu-type opioid receptor (Mus musculus), sequence (P42866 whole entry): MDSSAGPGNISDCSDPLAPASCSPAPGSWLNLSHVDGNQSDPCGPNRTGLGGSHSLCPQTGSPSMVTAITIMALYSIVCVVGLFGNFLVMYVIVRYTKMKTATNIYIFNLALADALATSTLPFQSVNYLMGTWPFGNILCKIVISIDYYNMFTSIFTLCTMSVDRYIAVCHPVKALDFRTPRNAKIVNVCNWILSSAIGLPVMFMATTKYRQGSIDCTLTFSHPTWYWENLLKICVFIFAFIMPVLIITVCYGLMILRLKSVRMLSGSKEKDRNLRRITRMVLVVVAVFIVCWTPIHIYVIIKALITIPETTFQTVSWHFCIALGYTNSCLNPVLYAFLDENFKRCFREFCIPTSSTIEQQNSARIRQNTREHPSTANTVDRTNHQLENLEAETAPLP

T1 sequence (P61073 whole entry): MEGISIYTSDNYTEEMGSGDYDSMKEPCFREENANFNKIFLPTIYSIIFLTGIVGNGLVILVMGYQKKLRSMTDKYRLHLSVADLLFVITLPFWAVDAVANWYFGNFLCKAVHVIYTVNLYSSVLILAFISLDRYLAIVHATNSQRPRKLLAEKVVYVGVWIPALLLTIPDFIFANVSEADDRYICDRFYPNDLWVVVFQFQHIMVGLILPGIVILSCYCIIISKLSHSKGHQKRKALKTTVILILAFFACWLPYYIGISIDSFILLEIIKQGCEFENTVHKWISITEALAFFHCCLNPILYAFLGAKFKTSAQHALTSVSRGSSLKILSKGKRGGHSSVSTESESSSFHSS
T2 sequence (P42866 whole entry): as the sequence (P42866 whole entry) above

`CC1(C)CN2C(CS/C(=N\[C@H]3CC[C@H](CNC(=O)COCC(=O)NCCCCCCNC(=O)COCC(=O)N[C@@H]4CC[C@@]5(O)[C@H]6Cc7ccc(O)c8c7[C@@]5(CCN6CC5CC5)[C@H]4O8)CC3)NC3CCCCC3)=CSC2=N1`: the concentration for half-maximal inhibition (IC50) (usually the concentration that inhibits the measured activity by half) in assay [1] came to 17200 nM; on Mu-type opioid receptor [3], 61.9 nM; in assay [5], 3300 nM. Also, the outcome in assay [2] and in assay [6] was inactive. In addition, the Ki (commonly the equilibrium dissociation constant of an inhibitor or competing ligand from its target) at Mu-type opioid receptor [4] was determined as 25.4 nM.
Consider `CNC(=O)COCC(=O)NCCCCCCNC(=O)COCC(=O)NC[C@H]1CC[C@H](/N=C(/NC2CCCCC2)SCC2=CSC3=NC(C)(C)CN23)CC1`, for which the IC50 in assay [1] was 74000 nM; in assay [5], 78300 nM. The result in assay [2] was inactive.
`CNC(=O)COCC(=O)NCCCCCCNC(=O)COCC(=O)N[C@@H]1CC[C@@]2(O)[C@H]3Cc4ccc(O)c5c4[C@@]2(CCN3CC2CC2)[C@H]1O5`: the result in assay [2] and in assay [6] was inactive. The half-inhibitory concentration (IC50) at Mu-type opioid receptor [3] was 133 nM. Further, the affinity at Mu-type opioid receptor [4] corresponds to a Ki of 2 nM.
